ChEMBL document CHEMBL4706595, “1,3-Oxazine-2-one derived dual-targeted molecules against replicating and non-replicating forms of Mycobacterium tuberculosis” (Eur J Med Chem, 2020)
Values after ≈ are worked out from the molar mass of the structure shown. Active and inactive are the calls of the source. The rule behind the calls is not given here.

Key:
[1] = tested on: Mycobacterium tuberculosis; assay: Antimycobacterial activity against replicating Mycobacterium tuberculosis H37Rv assessed as inhibition of bacterial growth incubated for 7 days by MABA assay; assay type: functional; details: time 7 day
[2] = tested on: Mycobacterium tuberculosis; assay: Antimycobacterial activity against non-replicating Mycobacterium tuberculosis H37Rv expressing pFCA-LuxAB assessed as bacterial growth inhibition incubated for 10 days under anerobic condition by low oxygen recovery assay; assay type: functional; details: 240 h, time 10 day
[3] = tested on: Mycobacterium tuberculosis; assay: Antimycobacterial activity against replicating Mycobacterium tuberculosis H37Ra assessed as inhibition of bacterial growth incubated for 7 days by MABA assay; assay type: functional; details: time 7 day
[4] = tested on: Mycolicibacterium smegmatis; assay: Antimycobacterial activity against Mycobacterium smegmatis mc2155 assessed as inhibition of bacterial growth incubated for 48 hrs by broth microdilution method; assay type: functional; details: MC2 155
[5] = Cytotoxicity against human PBMC assessed as reduction in cell growth after 72 hrs by MTT assay; assay type: tissue-based
[6] = tested on: Mycobacterium tuberculosis; assay: Antimycobacterial activity against Mycobacterium tuberculosis H37Rv ATCC 27294 assessed as inhibition of bacterial growth by agar plate dilution method; assay type: functional
Procedure, shortened: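 MIC determined by agar plate dilution method; isoniazid and rifampin run as references.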

[7] = tested on: Mycobacterium tuberculosis; assay: Inhibition of mycolic acid biosynthesis in Mycobacterium tuberculosis H37Ra assessed as reduction in alfa-mycolate production at 5XMIC incubated for 7 days by TLC analysis; assay type: functional; details: for inhibition (INH): time 7 day
[8] = Inhibition of Mycobacterium tuberculosis H37Ra menG assessed as inhibition of 2-methyl-3-(3,7,11-trimethyldodeca-2,6,10-trienyl)naphthalene-1,4-dione formation using 2-(3,7,11-trimethyldodeca-2,6,10-trienyl)naphthalene-1,4-dione as substrate incubated for 3 hrs in presence of SAM by HPLC analysis
[9] = Inhibition of Mycobacterium smegmatis mc2155 menG assessed as inhibition of 2-methyl-3-(3,7,11-trimethyldodeca-2,6,10-trienyl)naphthalene-1,4-dione formation using 2-(3,7,11-trimethyldodeca-2,6,10-trienyl)naphthalene-1,4-dione as substrate incubated for 3 hrs in presence of SAM by HPLC analysis; parameters: species or system Mycolicibacterium smegmatis MC2 155
[10] = tested on: Mycobacterium tuberculosis; assay: Inhibition of mycolic acid biosynthesis in Mycobacterium tuberculosis H37Ra assessed as reduction in methoxy-mycolate production at 5XMIC incubated for 7 days by TLC analysis; assay type: functional; details: time 7 day
[11] = tested on: Mycobacterium tuberculosis; assay: Inhibition of mycolic acid biosynthesis in Mycobacterium tuberculosis H37Ra assessed as reduction in keto-mycolate production at 5XMIC incubated for 7 days by TLC analysis; assay type: functional; details: for inhibition (INH): time 7 day
[12] = tested on: Mycobacterium tuberculosis; assay: Antimycobacterial activity against dormant Mycobacterium tuberculosis H37Ra assessed as inhibition of bacterial growth at 30 ug/ml incubated for 10 days in presence of Vit-K2 measured following 27 days of culturing on agar plate […] relative to control; assay type: functional; details: dose 30 µg/ml; time 37 day
Procedure, shortened: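 Dormant H37Ra: 2×10⁶ bacteria/ml in sealed vials, 37 °C, 25 rpm. Cultures with compound (3 or 30 µg/ml) plus 1 mM Vit-K2 grown 10 days, then CFU counted on 7H10 agar after 27 days; comparison with 1 mM Vit-K2 set.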

[13] = tested on: Mycobacterium tuberculosis; assay: Inhibition of respiratory system in dormant Mycobacterium tuberculosis H37Ra assessed as reduction in ATP production at 20 to 80 ug/ml measured on day 3 to 9 following drug addition by microplate reader analysis; assay type: functional; details: dose 20-80 µg/ml, time 3-9 day

Structure (SMILES) | MIC [1] [µg/mL] | MIC [2] [µg/mL] | MIC [3] [µg/mL] | MIC [4] [µg/mL] | IC50 [5] [µg/mL] | MIC [6] [µg/mL] | inhibition (INH) [7] [%] | IC50 [8] [µg/mL] | IC50 [9] [µg/mL] | inhibition (INH) [10] [%] | inhibition (INH) [11] [%] | fold change (FC) [12] | inhibition [13] | inhibition ([7]; time 7.0 day) | inhibition ([11]; time 7.0 day)
CC(C)=CCOc1ccc(C(=O)OCCCOc2cccc(Nc3nc4ccccc4c(=O)o3)c2)cc1 | > 100 | > 100 | > 100 | 12.5 (≈ 25 µM) | 190 (≈ 380 µM) | – | – | – | – | – | – | – | – | – | –
CCCCCCCCCCCCCCCCCCOc1ccc(C(=O)OCCCOc2cccc(Nc3nc4ccccc4c(=O)o3)c2)cc1 | 56.1 (≈ 81.9 µM) | 38.2 (≈ 55.7 µM) | 60.4 (≈ 88.2 µM) | 12.5 (≈ 18.3 µM) | 158 (≈ 231 µM) | – | – | – | – | – | – | – | – | – | –
O=c1oc(Nc2cccc(O)c2)nc2ccccc12 | 75.2 (≈ 296 µM) | 40.1 (≈ 158 µM) | 66.2 (≈ 260 µM) | 25 (≈ 98.3 µM) | 173 (≈ 682 µM) | – | – | – | – | – | – | – | – | – | –
NNC(=O)c1ccncc1 [ISONIAZID] | 0.43 (≈ 3.14 µM) | > 128 | 0.3 (≈ 2.19 µM) | 6.1 (≈ 44.5 µM) | 71.7 (≈ 523 µM) | 0.4 (≈ 2.92 µM) | – | – | – | – | – | – | – | – | –
CCCCCCC(=O)Oc1cccc(Nc2nc3ccccc3c(=O)o2)c1 | > 100 | > 100 | > 100 | 50 (≈ 136 µM) | 176 (≈ 481 µM) | – | – | – | – | – | – | – | – | – | –
CC(C)=CCC/C(C)=C/CC/C(C)=C/COc1ccc(C(=O)OCCCOc2cccc(Nc3nc4ccccc4c(=O)o3)c2)cc1 | 2.97 (≈ 4.66 µM) | 2.15 (≈ 3.38 µM) | 2.71 (≈ 4.26 µM) | 3.2 (≈ 5.03 µM) | 169 (≈ 266 µM) | 2.9 (≈ 4.55 µM) | 100 | 6.25 | 10.88 | 100 | 100 | 4.1 | Active | – | –
CCCCCCCC/C=C/CCCCCCCCOc1ccc(C(=O)OCCCOc2cccc(Nc3nc4ccccc4c(=O)o3)c2)cc1 | 18.7 (≈ 27.4 µM) | 35.9 (≈ 52.6 µM) | 19.6 (≈ 28.7 µM) | 12.5 (≈ 18.3 µM) | 150 (≈ 219 µM) | – | – | – | – | – | – | – | – | – | –
CCCCCCCCCOc1ccc(C(=O)OCCCOc2cccc(Nc3nc4ccccc4c(=O)o3)c2)cc1 | 41.8 (≈ 74.9 µM) | 31 (≈ 55.6 µM) | 37.1 (≈ 66.5 µM) | 50 (≈ 89.5 µM) | 169 (≈ 303 µM) | – | – | – | – | – | – | – | – | – | –
CCCCCCCC(=O)Oc1cccc(Nc2nc3ccccc3c(=O)o2)c1 | > 100 | > 100 | > 100 | > 100 | 190 (≈ 499 µM) | – | – | – | – | – | – | – | – | – | –
CCCCCOc1ccc(C(=O)OCCCOc2cccc(Nc3nc4ccccc4c(=O)o3)c2)cc1 | 7.01 (≈ 13.9 µM) | 9.02 (≈ 17.9 µM) | 8.16 (≈ 16.2 µM) | 25 (≈ 49.7 µM) | 142 (≈ 282 µM) | – | 100 | 20.88 | 27.19 | 48 | 37 | – | – | – | –
CCCCCCCCCC(=O)Oc1cccc(Nc2nc3ccccc3c(=O)o2)c1 | 33 (≈ 80.7 µM) | 53.3 (≈ 130 µM) | 29.6 (≈ 72.4 µM) | 25 (≈ 61.2 µM) | 195 (≈ 476 µM) | – | – | – | – | – | – | – | – | – | –
CCCCC(=O)Oc1cccc(Nc2nc3ccccc3c(=O)o2)c1 | > 100 | > 100 | > 100 | > 100 | 201 (≈ 595 µM) | – | – | – | – | – | – | – | – | – | –
CCOc1ccc(C(=O)OCCCOc2cccc(Nc3nc4ccccc4c(=O)o3)c2)cc1 | > 100 | > 100 | > 100 | > 100 | 102 (≈ 223 µM) | – | – | – | – | – | – | – | – | – | –
CCCCCC(=O)Oc1cccc(Nc2nc3ccccc3c(=O)o2)c1 | > 100 | > 100 | > 100 | > 100 | 186 (≈ 529 µM) | – | – | – | – | – | – | – | – | – | –
CCCCCCCCOc1ccc(C(=O)OCCCOc2cccc(Nc3nc4ccccc4c(=O)o3)c2)cc1 | 12.4 (≈ 22.8 µM) | 18.9 (≈ 34.8 µM) | 16.2 (≈ 29.8 µM) | 12.5 (≈ 23 µM) | 154 (≈ 283 µM) | – | – | – | – | – | – | – | – | – | –
CC(C)=CCC/C(C)=C/COc1ccc(C(=O)OCCCOc2cccc(Nc3nc4ccccc4c(=O)o3)c2)cc1 | 3.48 (≈ 6.12 µM) | 2.94 (≈ 5.17 µM) | 3.93 (≈ 6.91 µM) | 6.3 (≈ 11.1 µM) | 134 (≈ 236 µM) | 3.5 (≈ 6.15 µM) | 100 | 9.11 | 11.76 | 100 | 100 | 2.9 | – | – | –
CCCCCCCOc1ccc(C(=O)OCCCOc2cccc(Nc3nc4ccccc4c(=O)o3)c2)cc1 | > 100 | > 100 | > 100 | > 100 | 181 (≈ 341 µM) | – | – | – | – | – | – | – | – | – | –
CCCCCCCCC(=O)Oc1cccc(Nc2nc3ccccc3c(=O)o2)c1 | > 100 | > 100 | > 100 | > 100 | 171 (≈ 434 µM) | – | – | – | – | – | – | – | – | – | –
CCCCCCCCCCOc1ccc(C(=O)OCCCOc2cccc(Nc3nc4ccccc4c(=O)o3)c2)cc1 | 32.1 (≈ 56.1 µM) | 45.1 (≈ 78.7 µM) | 38 (≈ 66.4 µM) | 100 (≈ 175 µM) | 173 (≈ 303 µM) | – | – | – | – | – | – | – | – | – | –
CCCCCCCC/C=C/CCCCCCCC(=O)Oc1cccc(Nc2nc3ccccc3c(=O)o2)c1 | 47.4 (≈ 91.3 µM) | 68.9 (≈ 133 µM) | 51.4 (≈ 99.2 µM) | 50 (≈ 96.4 µM) | 179 (≈ 344 µM) | – | – | – | – | – | – | – | – | – | –
COc1ccc(C(=O)OCCCOc2cccc(Nc3nc4ccccc4c(=O)o3)c2)cc1 | 9.71 (≈ 21.7 µM) | 40 (≈ 89.6 µM) | 8.16 (≈ 18.3 µM) | > 100 | 162 (≈ 364 µM) | – | – | – | – | – | – | – | – | – | –
CCC(=O)Oc1cccc(Nc2nc3ccccc3c(=O)o2)c1 | > 100 | 98.5 (≈ 317 µM) | > 100 | 100 (≈ 322 µM) | 180 (≈ 579 µM) | – | – | – | – | – | – | – | – | – | –
CCCCOc1ccc(C(=O)OCCCOc2cccc(Nc3nc4ccccc4c(=O)o3)c2)cc1 | 7.28 (≈ 14.9 µM) | 9.41 (≈ 19.3 µM) | 6.32 (≈ 12.9 µM) | 25 (≈ 51.2 µM) | 117 (≈ 239 µM) | – | 100 | 20.06 | 29.71 | 36 | 31 | – | – | – | –
CO[C@H]1/C=C/O[C@@]2(C)Oc3c(C)c(O)c4c(O)c(c(/C=N/N5CCN(C)CC5)c(O)c4c3C2=O)NC(=O)/C(C)=C\C=C\[C@H](C)[C@H](O)[C@@H](C)[C@@H](O)[C@@H](C)[C@H](OC(C)=O)[C@@H]1C [RIFAMPIN] | 0.01 (≈ 0.0122 µM) | 0.04 (≈ 0.0486 µM) | 0.02 (≈ 0.0243 µM) | 1.5 (≈ 1.82 µM) | 62.9 (≈ 76.5 µM) | 0.01 (≈ 0.0122 µM) | – | – | – | – | – | – | – | – | –
CC(C)=CCOc1cccc(NC(=O)Nc2ccccc2C)c1 | 5.2 (≈ 16.8 µM) | – | – | – | – | – | – | – | – | – | – | – | – | – | –
CCCOc1ccc(C(=O)OCCCOc2cccc(Nc3nc4ccccc4c(=O)o3)c2)cc1 | 11.7 (≈ 24.7 µM) | 15.3 (≈ 32.2 µM) | 10 (≈ 21.1 µM) | 12.5 (≈ 26.3 µM) | 145 (≈ 306 µM) | – | – | – | – | – | – | – | – | – | –
CCCCCCOc1ccc(C(=O)OCCCOc2cccc(Nc3nc4ccccc4c(=O)o3)c2)cc1 | 6.12 (≈ 11.8 µM) | 5.32 (≈ 10.3 µM) | 5.83 (≈ 11.3 µM) | 6.3 (≈ 12.2 µM) | 123 (≈ 238 µM) | – | – | 13.53 | 16.33 | 61 | – | – | – | Active | Active
CCCC(=O)Oc1cccc(Nc2nc3ccccc3c(=O)o2)c1 | > 100 | > 100 | > 100 | > 100 | 199 (≈ 615 µM) | – | – | – | – | – | – | – | – | – | –
CCCCCCCCCCCCCCCC(=O)Oc1cccc(Nc2nc3ccccc3c(=O)o2)c1 | > 100 | > 100 | > 100 | 100 (≈ 203 µM) | 182 (≈ 369 µM) | – | – | – | – | – | – | – | – | – | –
CC(=O)Oc1cccc(Nc2nc3ccccc3c(=O)o2)c1 | > 100 | 80.3 (≈ 271 µM) | > 100 | 100 (≈ 338 µM) | 131 (≈ 444 µM) | – | – | – | – | – | – | – | – | – | –
